Compound activity as filed in PubChem.
Hits are enriched below; roughly 3% of the tested compounds scored in any of these assays.
Myeloid diff MLP – promotes myeloid progenitor differentiation | ER-HoxA9 myeloid progenitors, lysozyme-GFP differentiation, flow cytometry | calls only at 10 µM | hit rate 1% among 360,000;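 active = normalized GFP-positive differentiation at or above the plate's own cutoff, the solvent-only control mean plus 3 SD; inconclusive = no clear call, values can overlap the other calls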;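 note: cells exposed to compound for four days before flow analysis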
Cardio protect – modulators protecting cardiomyocytes from myocardial damage. H9c2 cardiomyocytes, H2O2 injury protection, ATPLite, 2 h. protection from H2O2 cell death, % at 20 µM. hit rate 0.63% among 360,000. AID 588492;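 active = compounds giving at least 50% protection of heart cells from peroxide-induced death in the single-dose screen, raw or plate-pattern-corrected value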;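 note: 0% = DMSO wells with peroxide and 100% = DMSO wells without peroxide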
Exocytosis inh – lytic granule exocytosis inhibition | TALL-104 LAMP-1 surface exposure, flow cytometry; cells stimulated with thapsigargin and PMA | inhibition, % at 10 µM | hit rate 0.66% among 360,000 | AID 651702;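 active = inhibition above about 55%, limit read from the data; inconclusive = no clear call, values can overlap the other calls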
SENP1 inh – blocks the human SENP1 SUMO protease catalytic domain. Q9P0U3. recombinant SENP1 catalytic domain, CyPet-SUMO1-YPet FRET cleavage. inhibition, % at 10 µM. hit rate 0.21% among 360,000;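 active = inhibition at least 30% at 10 µM, raw YFP signal under a set limit, fluorescence ratio 0.5 to 1.5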;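 note: 0% = enzyme with DMSO and 100% = no enzyme wells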
Target sequence (Q9P0U3 419-644 limits assumed): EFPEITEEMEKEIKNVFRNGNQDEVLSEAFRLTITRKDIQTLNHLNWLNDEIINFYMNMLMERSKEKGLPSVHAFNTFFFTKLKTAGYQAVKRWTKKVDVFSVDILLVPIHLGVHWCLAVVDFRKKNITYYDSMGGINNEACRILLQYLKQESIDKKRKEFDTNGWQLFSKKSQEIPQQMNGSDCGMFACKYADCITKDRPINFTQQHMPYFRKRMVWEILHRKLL
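Material: hSENP1 catalytic domain, recombinant; medium: Tris pH 8 with BME, BSA, NP40 and catalase; compound: single concentration of 10 µM compound, 0.5% DMSO final; technique: FRET read of cyan and yellow fluorescence; timing: 50 min enzyme reaction, room temperature, light-protected; reagent: SFCypet-SUMO1-SFYpet substrate at 25 nM; control set: no-enzyme low, enzyme-DMSO high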
Pemphigus Ab inh – blocks pemphigus antibody binding to human desmoglein-3 | DSG3-coupled beads, scFv-anti-DSG3-GFP binding, flow cytometry; hits give low values | binding (percent of control), % at 10 µM | hit rate 0.48% among 310,000 | AID 588358;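 active = binding more than 3 SD below its plate's average and above zero; inconclusive = below that plate limit but binding exactly zero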;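 note: hits lower antibody fragment binding to DSG3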
HNF4A DNA FP – change in binding of human HNF4 alpha to DNA | P41235 | HNF4a-FITC DNA binding, fluorescence polarization, 1 h | activity change, % at 10 µM | hit rate 0.3% among 360,000; in the data active = activity change above about 30%, passing the limit was not always enough
Target sequence (P41235 whole entry, looked up): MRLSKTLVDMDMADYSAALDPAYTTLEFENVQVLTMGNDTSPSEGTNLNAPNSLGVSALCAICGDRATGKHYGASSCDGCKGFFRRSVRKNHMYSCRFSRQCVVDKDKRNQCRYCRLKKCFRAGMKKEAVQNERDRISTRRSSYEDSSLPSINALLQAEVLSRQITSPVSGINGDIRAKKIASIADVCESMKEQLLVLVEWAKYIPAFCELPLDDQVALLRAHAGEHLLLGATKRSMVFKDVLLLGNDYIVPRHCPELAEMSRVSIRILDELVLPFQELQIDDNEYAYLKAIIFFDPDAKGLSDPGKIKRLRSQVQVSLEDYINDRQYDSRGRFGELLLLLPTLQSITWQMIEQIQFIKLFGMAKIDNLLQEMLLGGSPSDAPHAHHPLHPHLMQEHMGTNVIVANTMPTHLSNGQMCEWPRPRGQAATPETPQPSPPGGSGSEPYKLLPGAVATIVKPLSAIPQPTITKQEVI
SENP1 conf – SENP1 (human) inhibition, single concentration confirmation | shares compounds with SENP1 inh | recombinant SENP1, CyPet-SUMO1-YPet FRET cleavage | inhibition, % at 10 µM | hit rate 34% among 520 | AID 651678; in the data active = inhibition mostly above about 35%, no sharp cut-off; inactive = mostly below about 32%;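 note: 0% = enzyme with DMSO and 100% = no enzyme control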
SENP1 kin conf – SENP1 (human) inhibition, kinetic confirmation. shares compounds with SENP1 inh. recombinant SENP1, CyPet-SUMO1-YPet FRET kinetic cleavage. inhibition, % at 10 µM. hit rate 26% among 520. AID 651690; in the data active = inhibition mostly above about 32%, no sharp cut-off; inactive = mostly below about 29%;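 note: 0% = DMSO with enzyme and 100% = no enzyme substrate only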
Myeloid diff – promotes myeloid progenitor differentiation. ER-HoxA9 myeloid progenitors, GFP/Mac1 double-positive flow. hit rate 2% among 2,300. calls only. AID 651706. shares compounds with Myeloid diff MLP;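 active = share of green or green-and-red cells above 9 and 9% in run 1 or 4 and 3% in run 2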
GFP autofluor – flagged as fluorescent in myeloid differentiation counter-screen. fluorescence response, % (concentration not given with the values). shares compounds with Myeloid diff MLP. ER-HoxA9 myeloid progenitors, no estrogen, GFP autofluorescence flow cytometry; vehicle wells 0%, positive control 100%. hit rate 7.4% among 2,300;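 active = over 5% cells positive for green fluorescent reporter, or over 2% positive for both it and APC stain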;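 note: range taken on the double positive population between DMSO and positive control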
HNF4a DNA conf – change in binding of human HNF4 alpha to DNA, retest; activity change, % at 12.5 µM; hit rate 99% among 210; AID 1224897; shares compounds with HNF4A DNA FP; HNF4A-FITC DNA binding, fluorescence polarization, 1 h; call rule not given here
Numbers without * were called inactive; i = inactive; ? = inconclusive; . = no result given; + = active, no number.

SMILES | Myeloid diff MLP | Cardio protect | Exocytosis inh | SENP1 inh | Pemphigus Ab inh | HNF4A DNA FP | Myeloid diff | GFP autofluor | others
O=C(Nc1ccc(Cc2ccncc2)cc1)C1CCC(N2C(=O)C3C4C=CC(C5CC45)C3C2=O)CC1 (centres undefined) | + | -1 | 1 | -1 | . | 2 | i | 1
CC(=O)N1CN(C2CCCC2)Cc2c1sc1c2CCCC1 | i | 5 | 1 | -15 | . | 3 | i | 0
Cc1cccc(C(=O)Nc2ccc(C(=O)N/N=C/c3ccc(C)o3)cc2)c1 | ? | 15 | 6 | 0 | 99 | 0 | . | .
S=c1[nH]ncn1/N=C/c1ccco1 | i | 7 | 5 | 0 | 104 | -1 | . | .
COc1ccccc1NC(=O)Nc1c(C)n(C)n(-c2ccccc2)c1=O | i | 3 | 1 | 0 | 109 | 3 | i | 0
COC(=O)c1c(NC(=O)c2ccccc2)sc(C(N)=O)c1C | i | 7 | 6 | -3 | 102 | -2 | . | .
Nc1nc2ccccc2cc1C(=O)NCCCCc1ccccc1 | i | . | -6 | -19 | . | 2 | i | 0
COc1ccc(-c2ccc3oc(-c4ccc(OC)cc4)c(C#CCO)c3c2)cc1 | + | -19 | -4 | 1 | 101 | 1 | i | 0
COC(CNC(=O)c1ccc2c(c1)ncn2-c1cccc(C)c1)OC | . | 8 | 1 | 1 | 96 | -1 | . | .
C#CCOCCOCCOCCNc1nc(N2CCN(C(=O)CCCCCCCCCCNC(=O)[C@H]([C@@H](C)CC)n3cc(CCCCCN)nn3)CC2)nc(N2CCN(C(=O)CCCCCCCCCCNC(=O)[C@H](CO)n3cc(CCCCCN)nn3)CC2)n1 | i | 0 | 0 | 0 | 115 | 14 | . | .
Cc1noc(C)c1C(=O)OCC(=O)Nc1ccccc1SCC#N | + | 6 | 2 | 44* | . | 1 | i | 57* | SENP1 conf=17;SENP1 kin conf=14
COc1ccc(-c2nnc(C)c3nocc23)cc1 | i | 12 | 8 | 37* | 101 | 56* | . | . | SENP1 conf=23;SENP1 kin conf=21;HNF4a DNA conf=63*
CC(C)CC(=O)N=C1SC2CS(=O)(=O)CC2N1Cc1ccccc1Cl (centres undefined) | i | -6 | -5 | 0 | 102 | 1 | . | .
COc1ccccc1NS(=O)(=O)c1cccc(C(=O)NCC(C)(C)N2CCOCC2)c1 | i | 16 | -1 | -1 | 111 | -2 | . | .
CCSc1ncc(Cl)c(C(=O)Nc2sc3c(c2C(=O)NCc2cccnc2)CCCC3)n1 | ? | -3 | 17 | 41* | 98 | 51* | . | . | SENP1 conf=62*;SENP1 kin conf=44*;HNF4a DNA conf=49*
COc1cc(/C=C2\CCCc3c2nc2ccccc2c3C(=O)O)cc(Br)c1O | . | -3 | 9 | 56* | . | 3 | . | . | SENP1 conf=97*;SENP1 kin conf=67*
CN(C)CCN1C(=O)C(O)=C(C(=O)c2cc3ccccc3o2)C1c1ccc(N(C)C)cc1 (centres undefined) | i | -3 | 2 | 31* | 108 | 0 | . | . | SENP1 conf=8;SENP1 kin conf=-5
COc1ccc(Oc2nccc(OC)c2C#N)cc1 | i | 8 | -1 | 0 | 99 | 2 | . | .
O=C(CCN1C(=O)/C(=C/c2ccccc2Cl)SC1=S)NC1C=CS(=O)(=O)C1 (centres undefined) | i | -4 | 1 | 0 | 90 | 4 | . | .
COc1ccc(-c2cc3ncc(C(C)=O)c(C)n3n2)cc1 | i | 2 | 0 | -59 | 99 | 0 | . | .
FC(F)(F)c1ccccc1CN1CCN(C2CCCCCC2)CC1 | i | 1 | 0 | -1 | 111 | 0 | . | .
O=C(CCC(=O)Nc1ccc(F)cc1)N/N=C/c1cc([N+](=O)[O-])ccc1O | i | 49 | 4 | 3 | 105 | 1 | . | .
CCOc1cc(/C=C2\N=C3CCCCCN3C2=O)ccc1O | i | -4 | 0 | 39* | 96 | 49* | . | . | SENP1 conf=56*;SENP1 kin conf=50*;HNF4a DNA conf=71*
Cc1ccc2nc(N3CCN(S(=O)(=O)c4ccc5c(c4)OCCO5)CC3)c(C#N)cc2c1 | i | -13 | 1 | -133 | 99 | 8 | . | .
O=C(CCc1ccccc1)NCc1ccc2c(c1)OCO2 | i | 4 | -1 | 3 | 104 | -1 | . | .
SMILES | Myeloid diff MLP | Cardio protect | Exocytosis inh | SENP1 inh | Pemphigus Ab inh | HNF4A DNA FP | Myeloid diff | GFP autofluor | others
CCOC(=O)/C(C#N)=C/C=C1\C=Cc2ccccc2N1CC | + | 20 | 0 | 52* | 110 | 94* | . | . | SENP1 conf=71*;SENP1 kin conf=39*;HNF4a DNA conf=101*
CN/C=C1\C(=O)C(C)(C)Oc2ccc3ccc(=O)oc3c21 | i | 11 | 0 | 2 | 112 | -2 | . | .
CCOC(=O)c1c(NC(=O)C2C3C=CC(C3)C2C(=O)O)sc2c1CC(C)(C)OC2 (centres undefined) | i | 13 | 0 | 2 | 97 | 0 | . | .
O=c1[nH]c2ccc(NCc3ccc(OCc4ccccc4Cl)cc3)cc2[nH]1 | i | -8 | 6 | 0 | 105 | -2 | . | .
Cn1c(=O)oc2cc(S(=O)(=O)NCc3ccc(C(=O)O)cc3)ccc21 | i | 2 | 0 | 28* | 115 | 5 | . | . | SENP1 conf=17;SENP1 kin conf=2
O=C(CCc1nc(-c2ccccc2F)no1)NC1CCN(Cc2ccccc2)CC1 | i | -8 | 15 | -2 | 125 | -1 | i | 0
Cc1ccccc1/C=N/Nc1nc2ccccc2[nH]1 | i | 8 | -1 | 1 | 107 | 3 | . | .
N#CCSc1ccccc1NC(=O)COC(=O)CCNC(=O)c1ccc([N+](=O)[O-])cc1 | + | -1 | 11 | 32* | 116 | 4 | i | 41* | SENP1 conf=8;SENP1 kin conf=6
Nc1cccc(C#Cc2ccc3c(c2)C(=O)/C(=C/c2ccsc2)O3)c1 | i | -7 | -2 | -8 | 88 | 6 | i | 0
CC(=O)n1c2ccccc2c2c1c1ccccc1n2C | i | 8 | -2 | 75* | . | -15 | . | . | SENP1 conf=-13;SENP1 kin conf=-11
Cc1ccc(/C=C/C(=O)N2CCc3ccccc32)o1 | i | -17 | 38 | -6 | 116 | -17 | i | 0
